Shown is part of a subset that was picked to be rich in hits.
CHOP UPR activ – apoptotic UPR (CHOP) activation; activation, % at 10 µM; hit rate 0.34% among 330,000; CHO-CHOP luciferase reporter, luminescence; percent of tunicamycin response over DMSO baseline;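 active = at 10 µM dose, activation of 40% or more, normalized to positive control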
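Test system: CHO-CHOP cells, stable luciferase reporter of PERK-eIF2a-CHOP signalling | Quantity: 500 CHO-CHOP cells per well | Buffer or medium: F12 plus 10% serum | Compound dosing: 10 µM single point, 0.5% DMSO | Schedule: 6 h compound treatment, 37 °C | Signal: Luciferase luminescence | Control set: Tunicamycin high control, DMSO low control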
CHOP inh – inhibitors of CHOP induction in ER stress response | CHO-K1 CHOP-promoter luciferase, tunicamycin-induced, 15-18 h | inhibition, % at 10 µM | hit rate 3.8% among 220,000 | AID 2732;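 active = compounds that reduced the stress-induced luciferase reporter signal by more than about 70% of percent inhibition, limit read from the data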
Cardio protect – myocardial damage modulation in H9c2 cells | hit rate 0.63% among 360,000 | H9c2 cardiomyocytes, H2O2 injury protection, ATPLite, 2 h | protection from H2O2 cell death, % at 20 µM;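 active = compounds giving at least 50% protection of heart cells from peroxide-induced death in the single-dose screen, raw or plate-pattern-corrected value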
XBP1 UPR activ – adaptive UPR (XBP1) activation. CHO-XBP1 luciferase reporter, IRE1-XBP1 UPR activation, luminescence; percent of tunicamycin response, DMSO as zero. activation, % at 20 µM. hit rate 0.33% among 330,000. AID 463104;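 active = versus positive control, 20 µM dose yields 30% or more activation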
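Material: CHO cell line with stable XBP1 luciferase reporter; schedule: 16-18 h cell attachment at 37 °C, then 6 h compound exposure; signal: glow luminescence from Steady-Glo reagent; medium: serum-containing F12 medium, 10% FBS; benchmarks: tunicamycin 10 µg/mL and vehicle-only wells; read-out: percent activation relative to tunicamycin reference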
hiPSC survival – increases survival of single human iPS cells; hiPSC single-cell survival, ATPlite luminescence; 100% = ROCK inhibitor wells, 0% = DMSO; survival enhancement, % at 20 µM; hit rate 0.044% among 360,000; AID 602274; in the data active = survival enhancement above about 18%;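 also: cells exposed to compounds for 16 hours before the ATP read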
Large screens that a line does not name were inactive.

CN1CCN(Cc2c(O)ccc3occ(C(=O)c4ccccc4)c23)CC1	none
CCn1c(=O)c(CCC(=O)N2CCN(c3ccccn3)CC2)c(C)c2c(C)nn(-c3ccccc3)c21	none (no result: CHOP inh)
CC(/C=N/NC(=O)c1nnn(-c2nonc2N)c1CN1CCCCC1)=C\c1ccccc1	none (no result: CHOP inh)
Cn1c(-n2c(CCCN3C(=O)c4ccccc4C3=O)nc3ccccc3c2=O)nc2ccccc21	Cardio protect 101.3
CCCCn1c(N)c(N(C)C(=O)c2c(C)nn(-c3ccccc3)c2C)c(=O)[nH]c1=O	none (no result: CHOP inh)
COc1cccc(Oc2nnnn2-c2ccccc2)c1	none
CC(=O)Nc1ccc(S(=O)(=O)NCc2cn3c(C)csc3n2)cc1	none
Cc1ccc(Cl)cc1N1CCN(C(=O)c2cc3c(=O)n(C)c4ccccc4c3n2C)CC1	CHOP inh 88
CC(C)(C)OC(=O)N(CCc1ccccc1)Cc1cccc(OCc2cccc(NC(=O)c3ccccc3)c2)c1	none (no result: CHOP UPR activ, CHOP inh, XBP1 UPR activ)
O=C1CCCc2[nH]c3cccc(/C(=C/c4ccccc4)c4ccccc4)c3c21	none (no result: CHOP inh)
COC(=O)c1sccc1S(=O)(=O)Nc1ccc(C(O)(C(F)(F)F)C(F)(F)F)cc1	none (no result: CHOP UPR activ, CHOP inh, XBP1 UPR activ)
COc1ccc(-c2onc(C)c2-c2ccc(C(=O)OC(C)C)o2)c(O)c1	CHOP inh 81.8
c1ccc(N2CCN(Cc3ccnc4ccccc34)CC2)cc1	none
Oc1c(CN2CCN(c3ccccc3)CC2)cc(Br)c2cccnc12	CHOP inh 89.1 (no result: CHOP UPR activ, XBP1 UPR activ)
CC1=C(C(=O)Nc2ccccc2)C(c2ccc(C)cc2)N=C(Nc2nc3ccccc3o2)N1 (stereo not given)	CHOP UPR activ 74, CHOP inh 88
CC(Nc1cccc2ccccc12)C(=O)N/N=C/c1ccc([N+](=O)[O-])cc1 (stereo not given)	CHOP inh 81.7
O=c1oc2ccccc2c(N2CCCC2)c1CN1CCCC1	none
COc1ccccc1N1CCN(C(c2cc3ccc(C)cc3[nH]c2=O)c2nnnn2C2CCCC2)CC1 (stereo not given)	none
COc1cc(/C=C/C(=O)Nc2ccc3nc4n(c(=O)c3c2)CCCC4)cc(OC)c1OC	Cardio protect 54
COC(=O)c1ccc(NC(=O)COC(=O)c2cccc3c(=O)c(C)c(-c4ccccc4)oc23)cc1	none
O=C(Nc1ccccc1Cl)c1cc(C2CCCN(C(=O)c3cccc(O)c3)C2)on1 (stereo not given)	none (no result: CHOP UPR activ, CHOP inh, XBP1 UPR activ)
Cc1cc2ncn(C(=O)c3c(-c4ccccc4Cl)noc3C)c2cc1C	CHOP inh 75.8
Cc1ccccc1NC(=O)COC(=O)c1ccc(S(C)(=O)=O)c([N+](=O)[O-])c1	CHOP inh 103.0
COc1ccc(-c2cc(-c3ccc(O)cc3)nc(N)c2C#N)cc1OC	Cardio protect 56
CC(C)C[C@@H]1Cc2[nH][nH]c(=O)c2[C@H](C)O1	none (no result: CHOP UPR activ, CHOP inh, Cardio protect, XBP1 UPR activ)
CCCN(CCC)S(=O)(=O)c1ccc(C(=O)Nc2nnc(-c3cccc(OC)c3)o2)cc1	CHOP inh 92.1
CN(C)c1ncnc2c1ncn2[C@H]1CN(Cc2ccc3c(c2)OCO3)C[C@@H](CO)O1	none (no result: CHOP UPR activ, CHOP inh, XBP1 UPR activ)
COc1ccc(NC(=O)CCc2nc3ccccc3c(=O)[nH]2)cc1S(=O)(=O)N1CCCCC1	Cardio protect 92.6 (no result: CHOP inh)
Brc1ccc(CSc2nccn2-c2ccccc2)cc1	CHOP inh 76.1
COc1ccc(OCC(=O)O/N=C(\N)Cc2ccc(Cl)cc2Cl)cc1	CHOP inh 80.5
OC(c1ccccc1)c1nc(-c2cccc(C(F)(F)F)c2)cs1 (stereo not given)	none (no result: CHOP UPR activ, CHOP inh, XBP1 UPR activ)
COC(=O)CCn1nnc(-c2ccc(C(C)C)cc2)n1	CHOP inh 88
CC(CCc1ccccc1)NC(=O)c1ccc(NC(=O)c2ccccc2)cc1 (stereo not given)	CHOP inh 84.8
CCC(C)CNC(=O)c1[nH]c(C(F)(F)F)nc1-c1ccccc1 (stereo not given)	none (no result: CHOP UPR activ, CHOP inh, XBP1 UPR activ)
O=[N+]([O-])c1ccc(N=Nc2c(Cl)cc(O)cc2Cl)cc1	CHOP inh 102.3 (no result: CHOP UPR activ, XBP1 UPR activ)
COc1ccc(/C=C/C(=O)NC(=S)NNC(=O)c2cnccn2)cc1	none
CCOc1ccccc1NC(=O)C(NC(=O)C1CCC(C)CC1)C(C)C (stereo not given)	CHOP inh 73

Source: PubChem
